{"source": "ChEMBL document CHEMBL1153193", "about": "“Microwave-assisted synthesis and structure-activity relationships of neuroactive pyrazolo[3,4-b]pyrrolo[3,4-d]pyridine derivatives” (Bioorg Med Chem Lett, 2010)"}
{"system": "Mus musculus", "assay": "Sedative activity in Swiss mouse assessed as reduction of locomotor activity at 10 umol/kg, ip after 40 mins", "format": "organism-based", "details": "in vivo; call rule not given here", "outline": "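Mice received a single screening dose intraperitoneally. Motor activity was counted over the 40 min after injection and expressed as movements per minute. An untreated control group and a midazolam reference group (2 mg/kg) were run alongside. Data are given as means ± SEM, and significance was tested against control.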"}
{"smiles": "Cc1nn(C)c2ncc3c(c12)C(=O)N(c1ccccc1)C3=O", "Activity": "Not Active"}
{"smiles": "COc1ccc(N2C(=O)c3cnc4c(c(C)nn4-c4ccccc4)c3C2=O)cc1", "Activity": "Active"}
{"smiles": "Cc1nn(C)c2ncc3c(c12)C(=O)N(c1ccc(Cl)cc1)C3=O", "Activity": "Not Active"}
{"smiles": "Cc1nn(C)c2ncc3c(c12)C(=O)N(c1ccc(C(=O)O)cc1)C3=O", "Activity": "Not Active"}
{"smiles": "Cc1ccc(N2C(=O)c3cnc4c(c(C)nn4C)c3C2=O)cc1", "Activity": "Not Active"}
{"smiles": "Cc1nn(-c2ccccc2)c2ncc3c(c12)C(=O)N(c1ccc(C(=O)O)cc1)C3=O", "Activity": "Not Active"}
{"smiles": "Cc1nn(C)c2ncc3c(c12)C(=O)N(c1ccc([N+](=O)[O-])cc1)C3=O", "Activity": "Not Active"}
{"smiles": "COc1ccc(N2C(=O)c3cnc4c(c(C)nn4C)c3C2=O)cc1", "Activity": "Not Active"}
{"smiles": "Cc1nn(-c2ccccc2)c2ncc3c(c12)C(=O)N(c1ccc(Cl)cc1)C3=O", "Activity": "Not Active"}
{"smiles": "Cc1nn(-c2ccccc2)c2ncc3c(c12)C(=O)N(c1ccccc1)C3=O", "Activity": "Not Active"}
{"smiles": "Cc1nn(-c2ccccc2)c2ncc3c(c12)C(=O)N(c1ccc([N+](=O)[O-])cc1)C3=O", "Activity": "Active"}
{"smiles": "Cc1ccc(N2C(=O)c3cnc4c(c(C)nn4-c4ccccc4)c3C2=O)cc1", "Activity": "Not Active"}
